One block for each molecule: values may come before it. The source made the active and inactive calls. The rule behind the calls is not given here.
Assays:
Mus musculus [1] = assay: Inhibition of 11beta-HSD1 in ICR mouse assessed as inhibition of conversion of [3H]-cortisone to [3H]-cortisol at 10 mg/kg, po administered 1 hr before [3H]-cortisone challenge; assay type: functional
Method in brief: (§1)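 Mouse pharmacodynamic model. Compound given 10 mg/kg PO, then 3H-cortisone by tail vein injection 1, 4 or 16 h after dosing. […] Plasma compound levels were measured after the PD studies.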

Mus musculus [2] = assay: Inhibition of 11beta-HSD1 in ICR mouse assessed as inhibition of conversion of [3H]-cortisone to [3H]-cortisol at 10 mg/kg, po administered 4 hrs before [3H]-cortisone challenge; assay type: functional; method in brief: as §1
[3] = target: 11-beta-hydroxysteroid dehydrogenase 1 (Homo sapiens, UniProt P28845); assay: Inhibition of human 11beta-HSD1 expressed in CHO-K1 cells assessed as conversion of [3H]-cortisone to [3H]-cortisol by scintillation proximity assay; assay type: cell-based
Sequence of 11-beta-hydroxysteroid dehydrogenase 1 (Homo sapiens, UniProt P28845) (P28845 whole entry): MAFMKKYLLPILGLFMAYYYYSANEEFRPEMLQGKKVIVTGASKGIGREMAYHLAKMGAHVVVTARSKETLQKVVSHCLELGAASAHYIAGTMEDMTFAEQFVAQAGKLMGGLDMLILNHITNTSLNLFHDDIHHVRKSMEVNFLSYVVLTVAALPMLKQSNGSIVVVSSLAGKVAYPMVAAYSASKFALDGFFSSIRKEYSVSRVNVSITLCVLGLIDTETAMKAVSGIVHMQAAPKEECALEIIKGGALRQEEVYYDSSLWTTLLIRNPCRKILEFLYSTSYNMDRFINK
Method in brief: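 Scintillation proximity assay (SPA). IC50 values are the average of two determinations.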

[4] = Bioavailability in C57 mouse at 2 mg/kg, iv and 10 mg/kg, po; assay type: ADME, organism-based; conditions: in vivo
Method in brief: (§2)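 Mouse PK from 2 mg/kg IV and 10 mg/kg oral dosing. The PO AUC is reported normalized to dose.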

Mus musculus [5] = assay: Inhibition of 11beta-HSD1 in ICR mouse assessed as inhibition of conversion of [3H]-cortisone to [3H]-cortisol at 10 mg/kg, po administered 16 hrs before [3H]-cortisone challenge; assay type: functional; method in brief: as §1
[6] = target: 11-beta-hydroxysteroid dehydrogenase 1 (Mus musculus, UniProt P50172); assay: Inhibition of mouse 11beta-HSD1 expressed in CHO-K1 cells assessed as conversion of [3H]-cortisone to [3H]-cortisol by scintillation proximity assay; assay type: cell-based
Sequence of 11-beta-hydroxysteroid dehydrogenase 1 (Mus musculus, UniProt P50172) (P50172 whole entry): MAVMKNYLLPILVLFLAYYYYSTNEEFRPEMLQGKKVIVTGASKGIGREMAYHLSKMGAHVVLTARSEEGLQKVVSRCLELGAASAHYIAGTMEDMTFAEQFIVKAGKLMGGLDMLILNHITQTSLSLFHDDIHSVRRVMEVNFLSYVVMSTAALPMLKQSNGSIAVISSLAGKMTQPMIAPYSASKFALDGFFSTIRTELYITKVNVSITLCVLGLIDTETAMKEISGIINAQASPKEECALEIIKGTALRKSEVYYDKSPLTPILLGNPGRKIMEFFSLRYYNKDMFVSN

[7] = target: T1, Nuclear receptor subfamily 1 group I member 2 (Homo sapiens, UniProt O75469); assay: Activation of PXR
T1 sequence (O75469 whole entry): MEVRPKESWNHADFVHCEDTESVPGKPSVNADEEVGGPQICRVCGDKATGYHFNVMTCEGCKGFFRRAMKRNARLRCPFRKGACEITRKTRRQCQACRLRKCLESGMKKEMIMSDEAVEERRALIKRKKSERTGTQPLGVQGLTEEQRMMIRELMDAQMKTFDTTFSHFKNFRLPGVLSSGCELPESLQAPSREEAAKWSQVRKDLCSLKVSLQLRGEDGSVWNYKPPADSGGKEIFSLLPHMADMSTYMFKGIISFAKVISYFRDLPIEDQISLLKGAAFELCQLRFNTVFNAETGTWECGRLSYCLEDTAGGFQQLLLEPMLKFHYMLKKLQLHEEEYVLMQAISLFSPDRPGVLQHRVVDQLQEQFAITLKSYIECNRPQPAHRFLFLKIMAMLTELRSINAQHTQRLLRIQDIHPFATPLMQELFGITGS
Method in brief: (§3)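 Cyp induction potential assessed in human liver microsomes; read out as human PXR activation, with test compound at 10 μM.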

[8] = Clearance in C57 mouse at 2 mg/kg, iv; assay type: ADME, organism-based; set-up: dose 2 mg/kg, route intravenous; conditions: in vivo; method in brief: as §2
[9] = Volume of distribution in C57 mouse at 2 mg/kg, iv and 10 mg/kg, po; assay type: ADME, organism-based; conditions: in vivo
[10] = Half life in C57 mouse at 2 mg/kg, iv and 10 mg/kg, po; assay type: ADME, organism-based; conditions: in vivo
[11] = Tmax in C57 mouse at 2 mg/kg, iv and 10 mg/kg, po; assay type: ADME, organism-based; conditions: in vivo
[12] = Clearance in Sprague-Dawley rat at 1 mg/kg, iv and 4 mg/kg, po; assay type: ADME, organism-based; conditions: in vivo
[13] = Volume of distribution in Sprague-Dawley rat at 1 mg/kg, iv and 4 mg/kg, po; assay type: ADME, organism-based; conditions: in vivo
[14] = Half life in Sprague-Dawley rat at 1 mg/kg, iv and 4 mg/kg, po; assay type: ADME, organism-based; conditions: in vivo
[15] = Tmax in Sprague-Dawley rat at 1 mg/kg, iv and 4 mg/kg, po; assay type: ADME, organism-based; conditions: in vivo
[16] = Bioavailability in Sprague-Dawley rat 1 mg/kg, iv and 4 mg/kg, po; assay type: ADME, organism-based; conditions: in vivo
[17] = Clearance in Beagle dog at 0.5 mg/kg, iv and 2 mg/kg, po; assay type: ADME, organism-based, Canis lupus familiaris; conditions: in vivo
[18] = Volume of distribution in Beagle dog at 0.5 mg/kg, iv and 2 mg/kg, po; assay type: ADME, organism-based, Canis lupus familiaris; conditions: in vivo
[19] = Half life in Beagle dog at 0.5 mg/kg, iv and 2 mg/kg, po; assay type: ADME, organism-based, Canis lupus familiaris; conditions: in vivo
[20] = Tmax in Beagle dog at 0.5 mg/kg, iv and 2 mg/kg, po; assay type: ADME, organism-based, Canis lupus familiaris; conditions: in vivo
[21] = Bioavailability in Beagle dog at 0.5 mg/kg, iv and 2 mg/kg, po; assay type: ADME, organism-based, Canis lupus familiaris; conditions: in vivo
[22] = Clearance in rhesus monkey at 0.5 mg/kg, iv and 2 mg/kg, po; assay type: ADME, organism-based, Macaca mulatta; conditions: in vivo
[23] = Volume of distribution in rhesus monkey at 0.5 mg/kg, iv and 2 mg/kg, po; assay type: ADME, organism-based, Macaca mulatta; conditions: in vivo
[24] = Half life in rhesus monkey at 0.5 mg/kg, iv and 2 mg/kg, po; assay type: ADME, organism-based, Macaca mulatta; conditions: in vivo
[25] = Tmax in rhesus monkey at 0.5 mg/kg, iv and 2 mg/kg, po; assay type: ADME, organism-based, Macaca mulatta; conditions: in vivo
[26] = Bioavailability in rhesus monkey at 0.5 mg/kg, iv and 2 mg/kg, po; assay type: ADME, organism-based, Macaca mulatta; conditions: in vivo
[27] = Solubility of the compound in water; assay type: physicochemical
[28] = Distribution coefficient, log D of the compound by HPLC analysis; assay type: physicochemical; conditions: octanol/water
[29] = target: T1, Nuclear receptor subfamily 1 group I member 2; assay: Activation of human PXR at 10 uM; method in brief: as §3
Mus musculus [30] = species: Mus musculus; assay: Antiobesity activity in diet-induced obesity mouse model; assay type: functional, organism-based
Mus musculus [31] = species: Mus musculus; assay: Antiatherosclerotic activity in Apo-E knockout mouse model; assay type: functional, organism-based
Mus musculus [32] = species: Mus musculus; assay: Antidiabetic activity in B6-Ay mouse by oral glucose tolerance test; assay type: functional, organism-based
[33] = Induction of cytochrome P450 activity in human liver microsomes; assay type: ADME; method in brief: as §3

- IC50 [3]: 4 nM
- bioavailability [4]: 6%
SMILES: CCCCCC12CCC(c3nnc4n3CCCCCC4)(CC1)CC2
- inhibition in vivo at 10 mg/kg (Mus musculus [1]): 71%
- inhibition in vivo at 10 mg/kg (Mus musculus [2]): 51%

- IC50 [6]: 1.5 nM
- IC50 [3]: 1.1 nM
- Activity [7]: Active
SMILES: Cn1c(-c2ccccc2C(F)(F)F)nnc1C12CCC(COc3ccc(Cl)cc3)(CC1)CC2
- inhibition in vivo at 10 mg/kg (Mus musculus [5]): 77%
- inhibition in vivo at 10 mg/kg (Mus musculus [2]): 98%

- clearance [8]: 2.1 mL/min/kg
- bioavailability [4]: 24%
- Vd [9]: 0.72 L/kg
- half-life [10]: 4.8 h
- Tmax [11]: 5 h
- clearance [12]: 2.9 mL/min/kg
- Vd [13]: 1.1 L/kg
- half-life [14]: 4.9 h
- Tmax [15]: 2 h
- bioavailability [16]: 87%
- clearance [17]: 1.9 mL/min/kg
- Vd [18]: 1.7 L/kg
- half-life [19]: 12.2 h
- Tmax [20]: 2 h
- bioavailability [21]: 59%
- clearance [22]: 4 mL/min/kg
- Vd [23]: 1.6 L/kg
- half-life [24]: 6.5 h
- Tmax [25]: 2 h
- bioavailability [26]: 89%
- solubility [27]: > 1000 µg/mL
- logD [28]: 2.2
- Activity [29]: < 10%
- Activity [33]: Not Active
SMILES: CCS(=O)(=O)CCC12CCC(c3nnc(-c4ccccc4C(F)(F)F)n3C)(CC1)CC2
- inhibition in vivo at 10 mg/kg (Mus musculus [5]): 76%
- inhibition in vivo at 10 mg/kg (Mus musculus [2]): 89%
- Activity (Mus musculus [30]): Active
- Activity (Mus musculus [31]): Active
- Activity (Mus musculus [32]): Active
